# Published values collected from several papers.
# Each line is one published result; the experiments were not run side by side.
# Organism: Plasmodium falciparum
# Read-out: parasite growth
Structure (SMILES),method,strain,tested at,time,setting,quantity,value
CCCC1CCN(c2cc3c(cc2F)c(=O)c(C(=O)OCC)cn3CC)CC1,,3D7,,72 h,blood stage,EC50,30 nM
O=C(Nc1cc(F)ccc1C(=O)O)c1ccc(-c2ccccc2)cc1,SYBR Green,NF54,10 µM,96 h,blood stage,inhibition,17.2%
CCN(CC)CCCC(C)Nc1ccnc2cc(Cl)ccc12 (stereo not shown),,D6,,72 h,blood stage,IC50,0.01 µg/mL
CCn1cc(-c2nc(C)no2)c(=O)c2cc(F)c(N3CCC(C)(C)CC3)cc21,,3D7,,72 h,blood stage,EC50,1480 nM
COc1cnc(Nc2ccnc3cc(-c4ccc(S(=O)(=O)N5CCN(C)CC5)cc4)ccc23)cn1,,D6,,,"drug-resistant strain, blood stage",EC50,130 nM
Cc1ccc(-c2ccccc2C(=O)Nc2c(C)cccc2C(=O)O)cc1,,NF54,2 µM,48 h,gametocyte,inhibition,55%
CCn1cc(C(=O)O)c(=O)c2cc(F)c(N3CCC(C)CC3)cc21,,3D7,,72 h,blood stage,EC50,> 10000 nM
CCN(CC)CCCC(C)Nc1ccnc2cc(Cl)ccc12 (stereo not shown),,D6,,,blood stage,IC50,0.016 µg/mL
Cc1ccc(Nc2ccnc3cc(-c4ccc(S(=O)(=O)N5CCN(C)CC5)cc4)ccc23)cc1Cl,,D6,,,"drug-resistant strain, blood stage",EC50,64 nM
c1ccc2sc(-c3ccnc(Nc4ccc(CN5CCC(N6CCCC6)CC5)cc4)n3)cc2c1,SYBR Green,3D7,1 µM,,blood stage,inhibition,> 75%
CN1CCN(c2nccc(Nc3ccc4c(Nc5cnccn5)ccnc4c3)n2)CC1,,D6,,,"drug-resistant strain, blood stage",EC50,180 nM
CCn1cc(-c2nc(C)no2)c(=O)c2cc(F)c(N3CCC(Cc4ccccc4)CC3)cc21,,3D7,,72 h,blood stage,EC50,9 nM
O=C(Nc1c(F)cccc1C(=O)O)c1ccc(-c2ccccc2)cc1,SYBR Green,NF54,10 µM,96 h,blood stage,inhibition,6.4%
COc1ccc(Nc2ccnc3cc(Nc4nccc(N5CCN(C)CC5)n4)ccc23)cc1Cl,,D6,,,"drug-resistant strain, blood stage",EC50,99 nM
O=C(Nc1ccc(F)cc1C(=O)O)c1ccc(-c2ccccc2)cc1,,NF54,2 µM,48 h,gametocyte,inhibition,43.5%
COc1ccc(Nc2ccnc3cc(-c4ccc(S(=O)(=O)N5CCN(C)CC5)cc4)ccc23)cc1Cl,,D6,,,"drug-resistant strain, blood stage",EC50,12 nM
